Data from ChEMBL document CHEMBL1926550, “Synthesis and antibacterial activity of naphthyridone derivatives containing mono/difluoro-methyloxime pyrrolidine scaffolds” (2012).
Values after ≈ are worked out from the molar mass of the structure shown.

Key:
Type in all cases: functional
Escherichia coli [1] = assay: Antibacterial activity against Escherichia coli 10-1 after 18 hrs by two fold serial dilution method; conditions: 10-1, 18 h
In short: (§1)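 Agar two-fold serial dilution in melted Mueller-Hinton agar, final concentrations 128 down to 0.008 μg/mL. Plates inoculated with 10⁴ cfu and incubated at 35 °C for 18 h. MIC taken as the lowest concentration giving no visible growth on the plate.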

Escherichia coli [2] = assay: Antibacterial activity against Escherichia coli 10-2 after 18 hrs by two fold serial dilution method; conditions: 10-2, 18 h; in short: as §1
Escherichia coli [3] = assay: Antibacterial activity against Escherichia coli 10-3 after 18 hrs by two fold serial dilution method; conditions: 10-3, 18 h; in short: as §1
Klebsiella pneumoniae [4] = assay: Antibacterial activity against Klebsiella pneumoniae 09-2 after 18 hrs by two fold serial dilution method; conditions: 09-2, 18 h; in short: as §1
Klebsiella pneumoniae [5] = assay: Antibacterial activity against Klebsiella pneumoniae 10-1 after 18 hrs by two fold serial dilution method; conditions: 10-1, 18 h; in short: as §1
Klebsiella pneumoniae [6] = assay: Antibacterial activity against Klebsiella pneumoniae 10-3 after 18 hrs by two fold serial dilution method; conditions: 10-3, 18 h; in short: as §1
Pseudomonas aeruginosa [7] = assay: Antibacterial activity against Pseudomonas aeruginosa ATCC 27853 after 18 hrs by two fold serial dilution method; conditions: ATCC 27853, 18 h; in short: as §1
Pseudomonas aeruginosa [8] = assay: Antibacterial activity against Pseudomonas aeruginosa 10-1 after 18 hrs by two fold serial dilution method; conditions: 10-1, 18 h; in short: as §1
Pseudomonas aeruginosa [9] = assay: Antibacterial activity against Pseudomonas aeruginosa 10-2 after 18 hrs by two fold serial dilution method; conditions: 10-2, 18 h; in short: as §1
Pseudomonas aeruginosa [10] = assay: Antibacterial activity against Pseudomonas aeruginosa 10-3 after 18 hrs by two fold serial dilution method; conditions: 10-3, 18 h; in short: as §1
Enterococcus faecium [11] = assay: Antibacterial activity against Enterococcus faecium 09-1 after 18 hrs by two fold serial dilution method; conditions: 09-1, 18 h; in short: as §1
Staphylococcus aureus [12] = assay: Antibacterial activity against Staphylococcus aureus ATCC 25923 after 18 hrs by two fold serial dilution method; conditions: ATCC 25923, 18 h; in short: as §1
Staphylococcus aureus [13] = assay: Antibacterial activity against methicillin-resistant Staphylococcus aureus 10-1 after 18 hrs by two fold serial dilution method; conditions: 10-1, 18 h
In short: (§2)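 Agar two-fold serial dilution in melted Mueller-Hinton agar, 128 to 0.008 μg/mL. Plates inoculated with 10⁴ cfu, incubated 35 °C for 18 h. MIC taken as lowest concentration giving no visible growth on the plate.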

Staphylococcus aureus [14] = assay: Antibacterial activity against methicillin-resistant Staphylococcus aureus 10-2 after 18 hrs by two fold serial dilution method; conditions: 10-2, 18 h; in short: as §2
Staphylococcus aureus [15] = assay: Antibacterial activity against methicillin-resistant Staphylococcus aureus 10-3 after 18 hrs by two fold serial dilution method; conditions: 10-3, 18 h; in short: as §2
Staphylococcus aureus [16] = assay: Antibacterial activity against methicillin-resistant Staphylococcus aureus 10-4 after 18 hrs by two fold serial dilution method; conditions: 10-4, 18 h; in short: as §2
Staphylococcus aureus [17] = assay: Antibacterial activity against methicillin-sensitive Staphylococcus aureus 10-1 after 18 hrs by two fold serial dilution method; conditions: 10-1, 18 h; in short: as §1
Staphylococcus aureus [18] = assay: Antibacterial activity against methicillin-sensitive Staphylococcus aureus 10-2 after 18 hrs by two fold serial dilution method; conditions: 10-2, 18 h; in short: as §1
Staphylococcus aureus [19] = assay: Antibacterial activity against methicillin-sensitive Staphylococcus aureus 10-3 after 18 hrs by two fold serial dilution method; conditions: 10-3, 18 h; in short: as §1
Staphylococcus aureus [20] = assay: Antibacterial activity against methicillin-sensitive Staphylococcus aureus 10-4 after 18 hrs by two fold serial dilution method; conditions: 10-4, 18 h; in short: as §1
Staphylococcus aureus [21] = assay: Antibacterial activity against methicillin-sensitive Staphylococcus aureus 10-5 after 18 hrs by two fold serial dilution method; conditions: 10-5, 18 h; in short: as §1
Staphylococcus aureus [22] = assay: Antibacterial activity against methicillin-sensitive Staphylococcus aureus 10-6 after 18 hrs by two fold serial dilution method; conditions: 10-6, 18 h; in short: as §1
[23] = tested on: Staphylococcus epidermidis; assay: Antibacterial activity against methicillin-resistant Staphylococcus epidermidis 10-1 after 18 hrs by two fold serial dilution method; conditions: 10-1, 18 h; in short: as §2
[24] = tested on: Staphylococcus epidermidis; assay: Antibacterial activity against methicillin-resistant Staphylococcus epidermidis 10-2 after 18 hrs by two fold serial dilution method; conditions: 10-2, 18 h; in short: as §2
[25] = tested on: Staphylococcus epidermidis; assay: Antibacterial activity against methicillin-sensitive Staphylococcus epidermidis 10-1 after 18 hrs by two fold serial dilution method; conditions: 10-1, 18 h; in short: as §1
[26] = tested on: Staphylococcus epidermidis; assay: Antibacterial activity against methicillin-sensitive Staphylococcus epidermidis 10-2 after 18 hrs by two fold serial dilution method; conditions: 10-2, 18 h; in short: as §1
Streptococcus pneumoniae = assay: Antibacterial activity against Streptococcus pneumoniae 10-1 after 18 hrs by two fold serial dilution method; conditions: 10-1, 18 h; in short: as §1
Enterococcus faecium [27] = assay: Antibacterial activity against Enterococcus faecium 09-2 after 18 hrs by two fold serial dilution method; conditions: 09-2, 18 h; in short: as §1
Enterococcus faecium [28] = assay: Antibacterial activity against Enterococcus faecium 09-3 after 18 hrs by two fold serial dilution method; conditions: 09-3, 18 h; in short: as §1
Enterococcus faecium [29] = assay: Antibacterial activity against Enterococcus faecium 09-4 after 18 hrs by two fold serial dilution method; conditions: 09-4, 18 h; in short: as §1
Enterococcus faecium [30] = assay: Antibacterial activity against Enterococcus faecium 09-5 after 18 hrs by two fold serial dilution method; conditions: 09-5, 18 h; in short: as §1
Enterococcus faecium [31] = assay: Antibacterial activity against Enterococcus faecium 09-6 after 18 hrs by two fold serial dilution method; conditions: 09-6, 18 h; in short: as §1
Enterococcus faecalis [32] = assay: Antibacterial activity against Enterococcus faecalis 09-1 after 18 hrs by two fold serial dilution method; conditions: 09-1, 18 h; in short: as §1
Enterococcus faecalis [33] = assay: Antibacterial activity against Enterococcus faecalis 09-2 after 18 hrs by two fold serial dilution method; conditions: 09-2, 18 h; in short: as §1
Escherichia coli [34] = assay: Antibacterial activity against Escherichia coli ATCC 25922 after 18 hrs by two fold serial dilution method; conditions: ATCC 25922, 18 h; in short: as §1
Escherichia coli [35] = assay: Antibacterial activity against Escherichia coli 09-1 after 18 hrs by two fold serial dilution method; conditions: 09-1, 18 h; in short: as §1
Escherichia coli [36] = assay: Antibacterial activity against Escherichia coli 09-2 after 18 hrs by two fold serial dilution method; conditions: 09-2, 18 h; in short: as §1
Escherichia coli [37] = assay: Antibacterial activity against Escherichia coli 09-3 after 18 hrs by two fold serial dilution method; conditions: 09-3, 18 h; in short: as §1

Question: Which MIC (Escherichia coli [1]) does the source give for `NCC1CN(c2ccc3c(=O)c(C(=O)O)cn(C4CC4)c3n2)C/C1=N\OCF` (racemic) here?
Answer: Its MIC is > 128 µg/mL.

Question: What about the MIC (Escherichia coli [2]) of the same molecule?
Answer: Its MIC is 4 µg/mL (≈ 10.3 µM).

Question: And the MIC (Escherichia coli [3])?
Answer: The MIC was > 128 µg/mL.

Question: What about the MIC (Klebsiella pneumoniae [4]) of the same molecule?
Answer: The MIC was > 128 µg/mL.

Question: And the MIC (Klebsiella pneumoniae [5])?
Answer: Its MIC is 0.5 µg/mL (≈ 1.28 µM).

Question: What about the MIC (Klebsiella pneumoniae [6]) of the same molecule?
Answer: Its MIC is 4 µg/mL (≈ 10.3 µM).

Question: What about the MIC (Pseudomonas aeruginosa [7]) of the same molecule?
Answer: Its MIC is 4 µg/mL (≈ 10.3 µM).

Question: And the MIC (Pseudomonas aeruginosa [8])?
Answer: Its MIC is 2 µg/mL (≈ 5.14 µM).

Question: And the MIC (Pseudomonas aeruginosa [9])?
Answer: The MIC was > 128 µg/mL.

Question: And the MIC (Pseudomonas aeruginosa [10])?
Answer: The MIC was 32 µg/mL (≈ 82.2 µM).

Question: What about the MIC (Enterococcus faecium [11]) of the same molecule?
Answer: The MIC was 64 µg/mL (≈ 164 µM).

Question: And the MIC (Staphylococcus aureus [12])?
Answer: The MIC was 0.25 µg/mL (≈ 0.642 µM).

Question: What about the MIC (Staphylococcus aureus [13]) of the same molecule?
Answer: The MIC was > 128 µg/mL.

Question: And the MIC (Staphylococcus aureus [14])?
Answer: The MIC was 64 µg/mL (≈ 164 µM).

Question: And the MIC (Staphylococcus aureus [15])?
Answer: The MIC was > 128 µg/mL.

Question: And the MIC (Staphylococcus aureus [16])?
Answer: The MIC was > 128 µg/mL.

Question: What about the MIC (Staphylococcus aureus [17]) of the same molecule?
Answer: Its MIC is 0.03 µg/mL (≈ 0.077 µM).

Question: And the MIC (Staphylococcus aureus [18])?
Answer: Its MIC is 128 µg/mL (≈ 329 µM).

Question: What about the MIC (Staphylococcus aureus [19]) of the same molecule?
Answer: Its MIC is 0.25 µg/mL (≈ 0.642 µM).

Question: What about the MIC (Staphylococcus aureus [20]) of the same molecule?
Answer: The MIC was 0.25 µg/mL (≈ 0.642 µM).

Question: And the MIC (Staphylococcus aureus [21])?
Answer: Its MIC is 0.125 µg/mL (≈ 0.321 µM).

Question: And the MIC (Staphylococcus aureus [22])?
Answer: Its MIC is 0.125 µg/mL (≈ 0.321 µM).

Question: And the MIC [23]?
Answer: Its MIC is 32 µg/mL (≈ 82.2 µM).

Question: And the MIC [24]?
Answer: The MIC was 64 µg/mL (≈ 164 µM).

Question: And the MIC [25]?
Answer: Its MIC is 16 µg/mL (≈ 41.1 µM).

Question: And the MIC [26]?
Answer: Its MIC is 32 µg/mL (≈ 82.2 µM).

Question: What about the MIC (Streptococcus pneumoniae) of the same molecule?
Answer: The MIC was 0.25 µg/mL (≈ 0.642 µM).

Question: And the MIC (Enterococcus faecium [27])?
Answer: Its MIC is 64 µg/mL (≈ 164 µM).

Question: And the MIC (Enterococcus faecium [28])?
Answer: The MIC was 64 µg/mL (≈ 164 µM).

Question: What about the MIC (Enterococcus faecium [29]) of the same molecule?
Answer: Its MIC is 2 µg/mL (≈ 5.14 µM).

Question: What about the MIC (Enterococcus faecium [30]) of the same molecule?
Answer: Its MIC is 16 µg/mL (≈ 41.1 µM).

Question: What about the MIC (Enterococcus faecium [31]) of the same molecule?
Answer: Its MIC is 1 µg/mL (≈ 2.57 µM).

Question: And the MIC (Enterococcus faecalis [32])?
Answer: The MIC was 64 µg/mL (≈ 164 µM).

Question: And the MIC (Enterococcus faecalis [33])?
Answer: Its MIC is 64 µg/mL (≈ 164 µM).

Question: And the MIC (Escherichia coli [34])?
Answer: Its MIC is 0.06 µg/mL (≈ 0.154 µM).

Question: What about the MIC (Escherichia coli [35]) of the same molecule?
Answer: The MIC was > 128 µg/mL.

Question: And the MIC (Escherichia coli [36])?
Answer: The MIC was > 128 µg/mL.

Question: And the MIC (Escherichia coli [37])?
Answer: Its MIC is > 128 µg/mL.
